Laboratory results reported in ChEMBL document CHEMBL1157559, “Synthesis and biological evaluation of novel pyrazolyl-2,4-thiazolidinediones as anti-inflammatory and neuroprotective agents” (Bioorg Med Chem, 2010).
The source made the active and inactive calls. The calls are words filed in the database; no cut-off is given here.

What was measured:
SH-SY5Y [1] = experiment: Neuroprotective activity in human SH-SY5Y cells assessed as inhibition of LPS, IFN-gamma-stimulated THP1 cellular supernatant-induced cytotoxicity after 72 hrs by LDH assay; assay type: functional, cell-based
How it was run: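 SH-SY5Y cells plated 24 h, then medium replaced with supernatant from THP-1 cells stimulated with LPS + IFN-γ for 48 h. Compound added directly to the SH-SY5Y cells at the time of transfer. Cell death measured by LDH release after 72 h; 4–6 independent experiments.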

SH-SY5Y [2] = experiment: Neuroprotective activity in human SH-SY5Y cells assessed as inhibition of H2O2-induced cytotoxicity after 72 hrs by LDH assay; assay type: functional, cell-based
How it was run: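 SH-SY5Y cells plated in DMEM-F12 with 5% FBS. After 24 h, medium replaced with medium containing H2O2 (500 µM in methods, 250 µM in figure legend), and compound added directly at that time. Cell death measured by LDH release 72 h later.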

Rattus norvegicus [3] = experiment: Antiinflammatory activity in Wistar albino rat acute inflammatory model assessed as inhibition of formalin-induced paw edema at 20 mg/kg, po administered 1 hr before formalin challenge measured after 1 hr by plethysmometer relative to control; assay type: functional; set-up: scale not given: the % may be the effect or the level left
How it was run: (§1)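 Male Wistar rats, 180–200 g, groups of five. Test compound 20 mg/kg po; 1 h later 0.1 mL 2% formalin injected subplantar into left hind paw under light ether anesthesia. Paw volume by water plethysmometer at 0 and 1, 2, 3, 4 h after formalin. % inhibition = (Vt−V0)control minus (Vt−V0)treated, divided by (Vt−V0)control ×100. Mean ± SEM, ANOVA with Student–Newman–Keuls.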

Rattus norvegicus [4] = experiment: Antiinflammatory activity in Wistar albino rat acute inflammatory model assessed as inhibition of formalin-induced paw edema at 20 mg/kg, po administered 1 hr before formalin challenge measured after 4 hrs by plethysmometer relative to control; assay type: functional; set-up: scale not given: the % may be the effect or the level left; how it was run: as §1
Rattus norvegicus [5] = experiment: Antiinflammatory activity in Wistar albino rat sub-acute inflammatory model assessed as inhibition of formalin-induced paw edema at 20 mg/kg, po administered daily for 7 days by plethysmometer relative to control; assay type: functional; conditions: 168 h
How it was run: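 Rats dosed orally at 20 mg/kg daily for 7 consecutive days. 0.1 mL 2% formalin given subplantar in left hind paw under light ether 1 h after the first oral dose, with a second injection on day 3. Paw edema weight (g) measured on day 8. % inhibition = (control − treated)/control ×100. Groups of five.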

Rattus norvegicus [6] = experiment: Antiinflammatory activity in Wistar albino rat sub-acute inflammatory model assessed as inhibition of turpentine oil-induced granuloma pouch exudate volume at 20 mg/kg, po 1 hr before turpentine oil challenge for 7 days assessed measured on day 8; assay type: functional
How it was run: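 Male rats 120–150 g, five per group. Subcutaneous dorsal pouch made under ether with 2 mL air, then 0.5 mL turpentine oil injected. Compound 20 mg/kg po 1 h before turpentine, then daily for seven days. On day 8 exudate drawn by syringe under anesthesia and volume measured. % inhibition = (Vcontrol − Vtreated)/Vcontrol ×100.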

Rattus norvegicus [7] = experiment: Gastrointestinal toxicity in Wistar albino rat assessed as hyperemia at 100 mg/kg/day, po administered twice daily for 3 days; assay type: organism-based; set-up: route oral; conditions: in vivo, 72 h
How it was run: (§2)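 Male rats 180–200 g, groups of five, fasted 12 h with water available. Compounds given orally as two equal doses at 0 and 12 h, 100 mg/kg per day, for three successive days; vehicle control 1% gum acacia. Rats killed 6 h after last dose. Stomach opened along greater curvature, washed with cold saline and inspected under 3× lens for hyperemia, hemorrhage, erosions or ulcers.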

Rattus norvegicus [8] = experiment: Gastrointestinal toxicity in Wistar albino rat assessed as ulceration at 100 mg/kg/day, po administered twice daily for 3 days; assay type: organism-based; set-up: route oral; conditions: in vivo, 72 h; how it was run: as §2
Rattus norvegicus [9] = experiment: Antiinflammatory activity in po dosed Wistar albino rat acute inflammatory model assessed as inhibition of formalin-induced paw edema administered 1 hr before formalin challenge measured after 3 hrs by plethysmometer; assay type: functional
How it was run: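 Rats dosed orally at 5, 10, 20, 40 and 50 mg/kg body weight. Edema volume inhibition measured 3 h after subplantar formalin (2%, 0.1 mL), and ED50 determined from these doses.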

THP-1 = experiment: Cytotoxicity against LPS and IFN-gamma-stimulated human THP1 cells after 24 hrs; assay type: functional, cell-based; conditions: THP-1, 24 h
How it was run: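 THP-1 cells, 24-well, in DMEM-F12 with 5% FBS. Compound or DMSO added 15 min before LPS 0.5 µg/mL plus IFN-γ 150 U/mL. After 24 h, LDH release (fraction of Triton-lysed value, OD 490) and MTT were read. EC50 taken from curves of at least three independent experiments; the lower of the two assay values was reported.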

HL-60 = experiment: Inhibition of phagocyte respiratory burst in human HL60 cells after 6 to 7 days by luminol-induced chemiluminescence; assay type: functional, cell-based
How it was run: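 HL-60 cells differentiated 6–7 days in DMEM-F12 with 10% FBS and 1.3% DMSO, washed into serum-free, phenol red-free medium, then held 30 min at 37 °C before compound or DMSO was added. Luminol injected, 7.5 min baseline recorded, then FMLP injected (final 1 µM; luminol 5 mM; DMSO 0.5%). Chemiluminescence recorded 30 min at 37 °C; read-out was area under the curve.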

[10] = molecular target: T1, Prostaglandin G/H synthase 2 (Homo sapiens) (UniProt P35354); conditions: at 10 µM
T1 sequence (whole entry): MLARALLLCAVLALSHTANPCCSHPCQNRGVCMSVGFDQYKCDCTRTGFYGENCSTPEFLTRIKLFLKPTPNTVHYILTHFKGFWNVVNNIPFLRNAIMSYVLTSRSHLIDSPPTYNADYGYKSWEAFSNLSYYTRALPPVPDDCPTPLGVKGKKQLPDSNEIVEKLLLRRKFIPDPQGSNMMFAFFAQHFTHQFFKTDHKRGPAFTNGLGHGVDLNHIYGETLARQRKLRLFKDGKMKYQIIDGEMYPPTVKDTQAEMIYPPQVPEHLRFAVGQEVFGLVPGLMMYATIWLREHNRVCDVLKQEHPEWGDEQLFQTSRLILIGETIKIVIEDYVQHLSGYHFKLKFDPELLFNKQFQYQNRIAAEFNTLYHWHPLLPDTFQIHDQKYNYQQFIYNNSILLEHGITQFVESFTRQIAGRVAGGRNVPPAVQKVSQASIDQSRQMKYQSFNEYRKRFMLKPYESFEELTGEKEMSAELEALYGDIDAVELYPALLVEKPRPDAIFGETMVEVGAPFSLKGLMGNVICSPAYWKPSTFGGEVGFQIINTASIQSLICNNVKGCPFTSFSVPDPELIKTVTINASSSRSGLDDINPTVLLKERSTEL

Compound: O=C1NC(=O)/C(=C/c2cn(-c3ccc([N+](=O)[O-])cc3)nc2-c2ccc(Cl)cc2)S1
- inhibition (SH-SY5Y [1]): inactive
- inhibition (SH-SY5Y [2]): inactive
- Activity (Rattus norvegicus [3]): 24%
- Activity (Rattus norvegicus [4]): 68%
- inhibition in vivo at 20 mg/kg (Rattus norvegicus [5]): 51%
- inhibition in vivo at 20 mg/kg (Rattus norvegicus [6]): 51%
- Activity (Rattus norvegicus [7]): Non-toxic
- Activity (Rattus norvegicus [8]): 0%
- ED50 (Rattus norvegicus [9]): 15.2 mg/kg
- EC50 (THP-1): > 100 µM
- IC50 (HL-60): 1 µM
- inhibition [10]: 19.4%
